Test results from ChEMBL document CHEMBL1142616, “New diketopiperazine alkaloids from Penicillium fellutanum” (J Nat Prod, 2000).
Active and inactive are the calls of the source.

Experiments:
Format in all cases: functional, cell-based
HeLa = experiment: Cytotoxicity against human HeLa cells after 72 hrs
Method in brief: (§1)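 Cells were exposed for 72 h of cultivation; L-929 mouse fibroblasts and HeLa human cells grown adherent, K-562 human leukemia cells grown nonadherent. Result given as IC50 in µg/mL.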

K562 = experiment: Cytotoxicity against human K562 cells after 72 hrs; method in brief: as §1
L929 = experiment: Cytotoxicity against mouse L929 cells after 72 hrs; method in brief: as §1

Measured: Activity

C=CC(C)(C)c1[nH]c2ccccc2c1C[C@@H]1NC(=O)[C@H](Cc2c[nH]c3ccccc23)NC1=O
inactive: all assays above

O=C1N[C@@H](Cc2c[nH]c3ccccc23)C(=O)N[C@H]1Cc1c[nH]c2ccccc12
inactive: all assays above

C=CC(C)(C)c1[nH]c2ccccc2c1C[C@@H]1NC(=O)[C@H](Cc2c(C(C)(C)C=C)[nH]c3ccccc23)NC1=O
inactive: all assays above
